Test results as given in ChEMBL document CHEMBL1275251, “Mutant selection window and characterization of allelic diversity for ciprofloxacin-resistant mutants of Rhodococcus equi” (Antimicrob Agents Chemother, 2010).
≈ marks a conversion by molar mass, not a printed value. Calls of active or inactive are those of the source. No cut-off for these calls is given here.

Tests used:
Prescottella equi [1] = test: Antibacterial activity against Rhodococcus equi W5234 harboring GyrA Asp87Asn mutation selected on 8 ug/ml of compound treated culture by broth microdilution method; type: functional, organism-based
Procedure, shortened: (§1)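 Mutants were selected by plating at least 1 × 10^10 cells, grown 48 h at 35°C in brain heart infusion broth, on ciprofloxacin-containing Columbia blood agar base for 4 days at 35°C. Each was confirmed by two passages at the selecting concentration and one drug-free passage. MIC was then read by broth microdilution in cation-supplemented Mueller-Hinton broth per CLSI M24-A. Each experiment was done twice.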

Prescottella equi [2] = test: Antibacterial activity against Rhodococcus equi W5234 harboring GyrA Ser83Arg mutation selected on 12 ug/ml of compound treated culture by broth microdilution method; type: functional; conditions: Rhodococcus (subgen. Prescottella) equi; procedure, shortened: as §1
Prescottella equi [3] = test: Antibacterial activity against Rhodococcus equi ATCC 6939T harboring GyrA Gly81Cys mutation selected on 4 ug/ml of compound treated culture by broth microdilution method; type: functional; conditions: Rhodococcus (subgen. Prescottella) equi; procedure, shortened: as §1
Prescottella equi [4] = test: Antibacterial activity against Rhodococcus equi ATCC 6939T selected on 4 ug/ml of compound treated culture by broth microdilution method; type: functional; conditions: Rhodococcus (subgen. Prescottella) equi; procedure, shortened: as §1
Prescottella equi [5] = test: Antibacterial activity against Rhodococcus equi W5234 harboring GyrA Asp87Gly mutation selected on 4 ug/ml of compound treated culture by broth microdilution method; type: functional, organism-based; procedure, shortened: as §1
Prescottella equi [6] = test: Antibacterial activity against Rhodococcus equi W5234 harboring GyrA Asp87Tyr mutation selected on 4 ug/ml of compound treated culture by broth microdilution method; type: functional; conditions: Rhodococcus (subgen. Prescottella) equi; procedure, shortened: as §1
Prescottella equi [7] = test: Antibacterial activity against Rhodococcus equi W5234 harboring GyrA Ser83Arg mutation selected on 2 ug/ml of compound treated culture by broth microdilution method; type: functional; conditions: Rhodococcus (subgen. Prescottella) equi; procedure, shortened: as §1
Prescottella equi [8] = test: Antibacterial activity against Rhodococcus equi W5234 harboring GyrA Gly81Cys mutation selected on 4 ug/ml of compound treated culture by broth microdilution method; type: functional, organism-based; procedure, shortened: as §1
Prescottella equi [9] = test: Antibacterial activity against Rhodococcus equi ATCC 6939T harboring GyrA Ser83Ile mutation selected on 16 ug/ml of compound treated culture by broth microdilution method; type: functional; conditions: Rhodococcus (subgen. Prescottella) equi; procedure, shortened: as §1
Prescottella equi [10] = test: Antibacterial activity against Rhodococcus equi ATCC 6939T harboring GyrA Ser83Ile mutation selected on 8 ug/ml of compound treated culture by broth microdilution method; type: functional; conditions: Rhodococcus (subgen. Prescottella) equi; procedure, shortened: as §1
Prescottella equi [11] = test: Antibacterial activity against Rhodococcus equi W5234 harboring GyrA Ser83Arg mutation selected on 8 ug/ml of compound treated culture by broth microdilution method; type: functional; conditions: Rhodococcus (subgen. Prescottella) equi; procedure, shortened: as §1
Prescottella equi [12] = test: Antibacterial activity against Rhodococcus equi W5234 harboring GyrA Ser83Ile mutation selected on 4 ug/ml of compound treated culture by broth microdilution method; type: functional; conditions: Rhodococcus (subgen. Prescottella) equi; procedure, shortened: as §1
Prescottella equi [13] = test: Antibacterial activity against Rhodococcus equi W5234 harboring GyrA Ser83Ile mutation selected on 12 ug/ml of compound treated culture by broth microdilution method; type: functional; conditions: Rhodococcus (subgen. Prescottella) equi; procedure, shortened: as §1
Prescottella equi [14] = test: Antibacterial activity against Rhodococcus equi W5234 harboring GyrA Ser83Arg mutation selected on 6 ug/ml of compound treated culture by broth microdilution method; type: functional; conditions: Rhodococcus (subgen. Prescottella) equi; procedure, shortened: as §1
Prescottella equi [15] = test: Antibacterial activity against Rhodococcus equi W5234 harboring GyrA Asp87Asn mutation selected on 6 ug/ml of compound treated culture by broth microdilution method; type: functional, organism-based; procedure, shortened: as §1
Prescottella equi [16] = test: Antibacterial activity against Rhodococcus equi ATCC 6939T harboring GyrA Ser83Arg mutation selected on 4 ug/ml of compound treated culture by broth microdilution method; type: functional, organism-based; procedure, shortened: as §1
Prescottella equi [17] = test: Antibacterial activity against Rhodococcus equi W5234 harboring GyrA Asp87Gly mutation selected on 6 ug/ml of compound treated culture by broth microdilution method; type: functional; conditions: Rhodococcus (subgen. Prescottella) equi; procedure, shortened: as §1
Prescottella equi [18] = test: Antibacterial activity against Rhodococcus equi ATCC 6939T selected on 2 ug/ml of compound treated culture by broth microdilution method; type: functional; conditions: Rhodococcus (subgen. Prescottella) equi; procedure, shortened: as §1
Prescottella equi [19] = test: Antibacterial activity against Rhodococcus equi ATCC 6939T harboring GyrA Ser83Arg mutation selected on 16 ug/ml of compound treated culture by broth microdilution method; type: functional; conditions: Rhodococcus (subgen. Prescottella) equi; procedure, shortened: as §1
Prescottella equi [20] = test: Antibacterial activity against Rhodococcus equi ATCC 6939T harboring GyrA Ser83Arg mutation selected on 8 ug/ml of compound treated culture by broth microdilution method; type: functional; conditions: Rhodococcus (subgen. Prescottella) equi; procedure, shortened: as §1
Prescottella equi [21] = test: Antibacterial activity against Rhodococcus equi ATCC 6939T selected on 8 ug/ml of compound treated culture by broth microdilution method; type: functional, organism-based; procedure, shortened: as §1
Prescottella equi [22] = test: Antibacterial activity against Rhodococcus equi W5234 harboring GyrB Asn464Asp mutation selected on 1 ug/ml of compound treated culture by broth microdilution method; type: functional; conditions: Rhodococcus (subgen. Prescottella) equi; procedure, shortened: as §1
Prescottella equi [23] = test: Antibacterial activity against Rhodococcus equi ATCC 6939T harboring GyrA Asp87Gly mutation selected on 6 ug/ml of compound treated culture by broth microdilution method; type: functional; conditions: Rhodococcus (subgen. Prescottella) equi; procedure, shortened: as §1
Prescottella equi [24] = test: Antibacterial activity against Rhodococcus equi ATCC 6939T harboring GyrA Asp87Gly mutation selected on 8 ug/ml of compound treated culture by broth microdilution method; type: functional; conditions: Rhodococcus (subgen. Prescottella) equi; procedure, shortened: as §1
Prescottella equi [25] = test: Antibacterial activity against Rhodococcus equi ATCC 6939T harboring GyrA Asp87Asn mutation selected on 4 ug/ml of compound treated culture by broth microdilution method; type: functional, organism-based; procedure, shortened: as §1

O=C(O)c1cn(C2CC2)c2cc(N3CCNCC3)c(F)cc2c1=O [CIPROFLOXACIN]
MIC (Prescottella equi [1]): inactive
MIC (Prescottella equi [2]): 64 µg/mL (≈ 193 µM)
MIC (Prescottella equi [3]): 8 µg/mL (≈ 24.1 µM)
MIC (Prescottella equi [4]): 4 µg/mL (≈ 12.1 µM)
MIC (Prescottella equi [5]): inactive
MIC (Prescottella equi [6]): 8 µg/mL (≈ 24.1 µM)
MIC (Prescottella equi [7]): 8 µg/mL (≈ 24.1 µM)
MIC (Prescottella equi [8]): inactive
MIC (Prescottella equi [9]): 64 µg/mL (≈ 193 µM)
MIC (Prescottella equi [10]): 32 µg/mL (≈ 96.6 µM)
MIC (Prescottella equi [11]): 32 µg/mL (≈ 96.6 µM)
MIC (Prescottella equi [12]): 32 µg/mL (≈ 96.6 µM)
MIC (Prescottella equi [13]): 64 µg/mL (≈ 193 µM)
MIC (Prescottella equi [14]): 32 µg/mL (≈ 96.6 µM)
MIC (Prescottella equi [15]): inactive
MIC (Prescottella equi [16]): inactive
MIC (Prescottella equi [17]): 16 µg/mL (≈ 48.3 µM)
MIC (Prescottella equi [18]): 2 µg/mL (≈ 6.04 µM)
MIC (Prescottella equi [19]): 32 µg/mL (≈ 96.6 µM)
MIC (Prescottella equi [20]): 64 µg/mL (≈ 193 µM)
MIC (Prescottella equi [21]): inactive
MIC (Prescottella equi [22]): 4 µg/mL (≈ 12.1 µM)
MIC (Prescottella equi [23]): 16 µg/mL (≈ 48.3 µM)
MIC (Prescottella equi [24]): 16 µg/mL (≈ 48.3 µM)
MIC (Prescottella equi [25]): inactive
